HIF act = HIF pathway transcriptional activators, primary screen, cell-based, U2OS HRE-luciferase, luminescence | AID 1910, 2009 | U2OS HRE-luciferase reporter; normalized: DMSO 0%, desferrioxamine 100% | 300,000 tested, 0.32% active | activation, % at 7.5 µM (by protocol);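 active = mean activation of at least 10% of the iron chelator positive control signal, with at least half of replicates also reaching 10%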
FXN GAA850 act = FXN promoter activators, primary screen, cell-based, luciferase luminescence, HEK293 lucGAA850; HEK293 lucGAA850 FXN promoter luciferase reporter, 24 h; percent of 10 µM SAHA response; activation, % at 6 µM; 360,000 tested, 0.56% active;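 active = activation above the average of all compounds screened plus 3 SD, cutoff fixed separately per campaign, cut at about 7.5% in these data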;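 note: 0% = DMSO wells and 100% = 10 µM SAHA wells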
Rad51 HR inh = human RAD51 strand exchange inhibitors, primary screen, biochemical, fluorescence | hRad51 DNA strand exchange, fluorescence dequenching | DNA repair protein RAD51 homolog 1 (Homo sapiens), Q06609 | inhibition, % at 10 µM | 200,000 tested, 0.085% active;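 active = inhibition above 40% at the single screening dose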;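 note: 0% = DMSO control wells and 100% = blanks with heterologous ssDNA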
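Test system: preformed human Rad51 ssDNA filaments; also added: Donor/quencher-labelled 47-bp dsDNA substrate; doses: 10 µM final, single point; times: 37 °C 15-min filament assembly, 30-min compound preincubation, 15-min exchange; detection: FRET fluorescence dequenching, excitation 485 nm, emission 520 nm; read-out basis: Fluorescence-based percent inhibition, control- and blank-normalised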
Hsp70 act = Hsp70 transcriptional activators, primary screen, cell-based, HeLa, Hsp70 promoter luciferase, luminescence, 10 µM; HeLa Hsp70 promoter luciferase reporter; scaled: vehicle 0, proteasome-inhibitor control 100%; activation, % at 10 µM; 200,000 tested, 0.04% active;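 active = activation above the mean across all tested compounds plus 3 SD, cutoff set per campaign, cut at about 5.5% in these data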;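 note: 100% = MG132 at 30 µM as the positive control and 0% = DMSO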
ABHD5 PLIN5 PPI = ABHD5-PLIN5 interaction inhibitors, primary screen, cell lysate, split luciferase complementation, luminescence | Split G. princeps luciferase complementation, 4 h | inhibition, % at 4 µM | 360,000 tested, 0.78% active;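 active = inhibition above the mean inhibition across every tested compound plus 3 SD, cut at about 22% in these data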;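 note: 0% = DMSO only wells and the 100% control is not disclosed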
H9c2 TAG inh = inhibitors of triacylglycerol accumulation, primary screen, cell-based, uHTS, fluorescence, H9c2 | H9c2 cells, Nile Red lipid (TAG) fluorescence; cells loaded with 200 µM oleic acid | inhibition, % at 12.5 µM | 230,000 tested, 0.66% active | AID 651582, 2012;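 active = pattern-corrected inhibition of lipid staining of at least 50% with the nuclear-stain viability signal not falling by more than 50%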;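 note: 0% = DMSO wells and 100% = triacsin C control wells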
ABHD5-PLIN5 conf = ABHD5-PLIN5 interaction inhibitors, confirmation, biochemical, luminescence. shares compounds with ABHD5 PLIN5 PPI. inhibition, % at 4 µM. 2,200 tested, 67% active. AID 651612, 2012; in the data active = inhibition above about 23%;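 note: 0% = DMSO vehicle wells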
HNF4 split-luc = HNF4 dimerization inhibitors, counter-screen for ABHD5-PLIN5 interaction inhibitor project, biochemical, split-luciferase complementation, luminescence. shares compounds with ABHD5 PLIN5 PPI. inhibition, % at 4 µM. 2,200 tested, 77% active;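 active = mean inhibition across replicate wells exceeding the computed hit threshold, cut at about 13% in these data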;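 note: light from luciferase halves that rejoin when HNF4 fusion proteins dimerize; 0% = DMSO only wells and the 100% control is not given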
Target sequence (P41235 whole entry, looked up, the tested form may be a part): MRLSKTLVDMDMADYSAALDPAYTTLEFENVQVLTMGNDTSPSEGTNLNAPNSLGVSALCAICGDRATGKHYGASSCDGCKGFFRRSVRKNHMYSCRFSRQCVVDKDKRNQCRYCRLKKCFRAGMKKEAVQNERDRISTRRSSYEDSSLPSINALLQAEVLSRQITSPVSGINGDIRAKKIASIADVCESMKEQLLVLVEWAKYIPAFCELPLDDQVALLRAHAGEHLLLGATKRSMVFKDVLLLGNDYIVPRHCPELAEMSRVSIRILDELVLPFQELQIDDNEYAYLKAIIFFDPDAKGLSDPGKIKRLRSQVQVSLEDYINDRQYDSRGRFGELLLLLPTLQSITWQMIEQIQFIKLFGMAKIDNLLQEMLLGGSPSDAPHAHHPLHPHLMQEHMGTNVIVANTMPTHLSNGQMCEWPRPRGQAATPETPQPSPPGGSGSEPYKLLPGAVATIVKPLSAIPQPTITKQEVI
Active calls of the source: *; · = no result shown. Sampled rows, rich in hits. Any-hit rate of the full collection: about 1.9%.

SMILES	HIF act	FXN GAA850 act	Rad51 HR inh	Hsp70 act	ABHD5 PLIN5 PPI	H9c2 TAG inh	ABHD5-PLIN5 conf	HNF4 split-luc
CCN(CC)C(=O)[C@H]1C[C@H](CC(=O)NCCc2ccccn2)C(=O)N2CCc3c([nH]c4cc(-c5ccco5)ccc34)[C@]12C	·	-1	·	·	24*	7	1	6
O=c1c2ccccc2sc2ccc(NCCCN3CCOCC3)cc12	5	4	-11	·	1	-10	·	·
O=C1NC(Cc2ccccc2)C(=O)Nc2ccc(Br)cc21 (stereo unspecified)	-2	0	·	·	-2	1	·	·
CCCS(=O)(=O)NC(=O)C1(C)CCN(C(=O)c2ccc3ccccc3c2)C1 (stereo unspecified)	·	0	·	·	-1	-1	·	·
Cc1cc(N2CCN(C)CC2)nc2ccc(NC(=S)N3CCN(c4cccc(Cl)c4)CC3)cc12	0	0	1	0	10	46	·	·
COc1ccc(/C=C\C(=O)CC(O)(c2ccccc2)C(F)(F)F)cc1 (stereo unspecified)	0	-1	3	0	53*	·	79*	55*
CCS(=O)(=O)c1ncc(Cl)c(C(=O)Nc2ccc(S(=O)(=O)N3CCC(C)CC3)cc2)n1	·	-10	·	·	73*	·	99*	103*
Cc1ccc(S/C=C\C(=O)c2ccccc2)cc1	1	-2	2	0	31*	·	48*	33*
COc1ccc(-c2csc(NC3OC(=O)c4c3ccc(OC)c4OC)n2)cc1OC (stereo unspecified)	0	1	16	·	34*	19	63*	49*
O=C(O)c1ccc(N/N=C/C=C/c2ccccc2[N+](=O)[O-])cc1	1	7	5	0	1	6	·	·
COc1cc(/C=C2\COC/C(=C\c3cc(OC)c(OC)c(OC)c3)C2=O)cc(OC)c1OC	-7	-13	13	·	47*	79	101*	101*
COC(C[C@@H]1O[C@H]1C(=O)COCc1ccccc1)OC	0	0	-10	·	31*	-6	6	1
CCOc1ccc(C(c2c(O)nc(SC)[nH]c2=O)c2c(O)nc(SC)[nH]c2=O)cc1	0	0	·	·	34*	11	83*	77*
CCCc1c(O)nc(SCC(=O)O)[nH]c1=O	0	-1	19	0	0	0	·	·
COc1ccc(-c2ccc3c(n2)sc2c(=O)[nH]c(=O)[nH]c23)cc1OC	·	·	-4	0	·	·	·	·
CC(C)[C@H](CN1CCC[C@H]1CN1C(N)=NC[C@@H]1Cc1ccccc1)N1C[C@@H](Cc2ccccc2)N(CCc2ccc(Cl)c(Cl)c2)C1=N	·	3	·	·	36*	-18	23*	6
CCCn1c(SCC(=O)NC(=O)NC(C)(C)C)n[nH]c1=O	0	-2	-5	0	-10	4	·	·
O=S(=O)(Nc1nc2ccccc2nc1NCc1ccco1)c1ccc(F)cc1	-2	-1	·	·	25*	1	5	6
Cc1cccc(N=N/C(=C\O)C(=O)c2cccs2)c1	0	2	-9	0	-2	4	·	·
Nc1sccc1C(=O)N1CCN(c2ccccc2)CC1	·	·	·	·	30*	·	1	42*
O=c1c2cc(N3CCOCC3)ccc2[nH]c(=S)n1Cc1ccc(Cl)cc1	3	4	-1	0	-6	·	·	·
COc1cc(C(CC(=O)N2CCCC2)c2c(OC)cc(OC)c3c(-c4ccccc4)cc(=O)oc23)cc(OC)c1OC (stereo unspecified)	0	0	2	·	3	1	·	·
Cc1cccc(NC(=O)c2ccccc2NC(=O)c2ccco2)c1	0	0	·	·	-6	15	·	·
Cc1ccc(NC(CC(=O)c2ccccc2)C(=O)O)cc1Cl (stereo unspecified)	3	4	-39	·	29*	-11	-2	40*
CCCCn1c(=O)cc(N2CCOCC2)[nH]c1=O	0	2	-1	0	25*	8	2	2
SMILES	HIF act	FXN GAA850 act	Rad51 HR inh	Hsp70 act	ABHD5 PLIN5 PPI	H9c2 TAG inh	ABHD5-PLIN5 conf	HNF4 split-luc
Cc1ccc(S(=O)(=O)c2c(N)n(Cc3ccco3)c3nc4ccccc4nc23)cc1C	0	4	-23	0	28*	·	52*	48*
COc1ccc(/C=C/C(=O)c2ccc(NC3=NCCCS3)cc2)cc1OC	5	-1	2	0	36*	-19	47*	40*
CCC1(C(=O)OC)NC(c2ccco2)C2C(=O)N(c3ccccc3)C(=O)C21 (stereo unspecified)	0	-2	-2	0	25*	-1	11	13*
COc1ccc(/C=C\C(=O)O[C@@H]2C(O)C(O[C@@H]3OC(C)[C@H](O[C@@H]4OCC(O[C@H]5O[C@H](CO)[C@@H](O)C(O)C5O)C(O)C4O)C(O)C3O)[C@H](OC(=O)[C@]34CCC(C)(C)C[C@@H]3C3=CCC5[C@@]6(C)CC(O)C(O[C@@H]7OC(CO)C(O)[C@H](O)[C@H]7O)[C@@](C)(C(=O)O)C6CC[C@@]5(C)[C@]3(CO)CC4)O[C@H]2C)cc1 (stereo partly specified)	·	1	·	·	16	-24	·	·
C(=N\Nc1nncc2ccccc12)/c1ccccn1	2	-10	·	·	-3	·	·	·
COc1ccc(NC(=O)CSc2nnc(Cc3ccc(C)cc3)c(=O)n2N)cc1OC	-10	1	·	·	3	37	·	·
COC(=O)c1ccc(NC(=O)c2nc(S(=O)(=O)Cc3cccc(C)c3)ncc2Cl)cc1	-3	5	·	·	44*	·	92*	95*

High-throughput results deposited in PubChem by several laboratories.
